Assay outcomes from PubChem.
Arbovirus anti: antivirals against arbovirus infection; arbovirus infection cell-based antiviral screen; inhibition, % at 10 µM; 200,000 compounds, 0.37% hits; AID 1251; in the data active = inhibition above about 30%
Mdm2 ligase inh: inhibitors of human Mdm2 E3 ubiquitin ligase; Q00987; cell-based MDM2 ubiquitination luciferase reporter, 2 h; 0 = plate control, 100 = twice control, blank-subtracted; signal enhancement, % at 5 µM; 210,000 compounds, 0.11% hits;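 active = signal enhancement of 30% or more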;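 note: luminescence tracks abundance of the self-degrading MDM2-luciferase fusion protein; higher signal means inhibition of MDM2 E3 ligase activity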
Target sequence (Q00987 whole entry, looked up, the tested form may be a part): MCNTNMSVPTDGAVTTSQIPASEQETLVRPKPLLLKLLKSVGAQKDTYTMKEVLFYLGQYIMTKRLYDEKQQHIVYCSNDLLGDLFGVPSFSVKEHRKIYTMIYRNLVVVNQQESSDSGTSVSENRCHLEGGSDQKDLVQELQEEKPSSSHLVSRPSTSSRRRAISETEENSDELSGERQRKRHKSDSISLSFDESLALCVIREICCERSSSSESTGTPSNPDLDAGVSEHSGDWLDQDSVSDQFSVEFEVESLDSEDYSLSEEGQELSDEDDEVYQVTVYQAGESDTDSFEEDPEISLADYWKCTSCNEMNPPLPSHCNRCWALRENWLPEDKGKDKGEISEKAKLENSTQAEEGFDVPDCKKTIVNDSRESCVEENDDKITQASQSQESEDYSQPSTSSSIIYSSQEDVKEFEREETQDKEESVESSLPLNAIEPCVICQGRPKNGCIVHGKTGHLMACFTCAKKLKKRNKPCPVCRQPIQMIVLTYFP
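Test system: mammalian cells stably expressing self-ubiquitinating, self-degrading MDM2 E3–luciferase fusion; Amount: 2000 cells in each well; Medium: DMEM; Schedule: 4 h settle plus 2 h compound, 37 °C; Technique: SteadyLite luciferase luminescence after 15 min room-temperature reagent incubation; Benchmarks: plate control and blank wells.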
PKD1 inh: PKD1 (human) kinase inhibition; inhibition, % (test concentration not listed); 200,000 compounds, 0.056% hits; AID 797; Q15139; PKD1 kinase fluorescence polarization assay; in the data active = inhibition above about 50%
ROMK mod: modulates human ROMK potassium channel activity. B-score at 10 µM. 130,000 compounds, 2% hits. Tet-inducible ROMK, thallium flux fluorescence; actives lie on both sides. P48048;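 active = signal ratio slope over the read window, or its plate-corrected B-score, at least 3 SD from the plate mean, either direction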;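 note: B-score of the F/F0 ratio slope over 7 to 12 s after thallium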
m-calpain inh: calpain II (pig) inhibition; purified calpain II, fluorogenic peptide substrate, 30 min; inhibition, % at 16 µM; 220,000 compounds, 0.37% hits; AID 1236;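 active = inhibition above about 50%, limit read from the data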
KCC2 mod: modulators of human KCC2 chloride dependent transport | 190,000 compounds, 2.2% hits | KCC2 cells, thallium flux FluoZin-2 fluorescence | Q9H2X9 | B-score of Tl+ flux slope (higher = more flux/activation; lower = inhibition) at 10 µM;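 active = thallium flux slope and its plate-corrected score both differing from the plate sample mean at a set confidence after two filtering rounds, in either direction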;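 note: slope of fluorescence scaled to starting intensity during 10 to 20 s after thallium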
KCC2 sec1: KCC2 (human) modulation, secondary assay; normalised thallium flux (F/F0 slope) at 10 µM; shares compounds with KCC2 mod; 3,700 compounds, 15% hits; HEK293-KCC2, thallium flux, FluoZin2 fluorescence; stronger effect = higher value;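 active = thallium flux slope above the same plate's solvent-only control mean plus 3 SD; inconclusive = the two replicate wells disagree; inactive = no significant difference from solvent-only control wells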
KCC2 bumet counter: thallium flux despite bumetanide block in KCC2 cells, secondary assay 3 | 3,700 compounds, 49% hits | normalized thallium flux at 10 µM | shares compounds with KCC2 mod | HEK293-KCC2 + bumetanide/ouabain, thallium flux FluoZin2; stronger effect = higher value;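 active = thallium entry rate above the same plate's blocked-transporter control wells by more than 3 SD; inconclusive = the two repeat wells disagree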;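 note: raw slope of fluorescence over initial fluorescence between 10 and 20 s after thallium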
KCC2 secondary2: confirmation of human KCC2 transport modulators. shares compounds with KCC2 mod. HEK293-KCC2, thallium flux FluoZin2 fluorescence; actives lie on both sides; F/F0 rise rate, 10–20 s post-thallium. normalized thallium flux at 10 µM. 3,700 compounds, 23% hits. AID 1715;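 active = thallium flux slope more than 3 SD above or below the plate's solvent-only control mean, mostly below; inconclusive = the two repeat wells disagreed; inactive = no significant shift from solvent-only controls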;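 note: raw slope with 0.1% DMSO as baseline and bumetanide as block control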
HEK counter1: acts in parental HEK cells, KCC2 counter-screen; shares compounds with KCC2 mod; HEK293 parental cells, thallium flux FluoZin2, ouabain; baseline-ratio fluorescence slope, 10–20 s after thallium; thallium flux rate (normalised fluorescence) at 10 µM; 3,700 compounds, 46% hits; AID 1716;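 active = thallium flux rate significantly above the same plate's solvent-only control wells, beyond their mean plus 3 SD; inconclusive = the two replicate wells gave conflicting results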
KCC2 retest ouab: confirmation of human KCC2 modulators with ouabain; shares compounds with KCC2 mod; HEK293-KCC2, thallium flux FluoZin2 fluorescence; bidirectional: low = inhibitor, high = activator; raw Tl+ flux slope (below DMSO = inhibition, above = activation) at 10 µM; 3,700 compounds, 48% hits; AID 1717;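 active = thallium flux slope beyond 3 SD from same-plate DMSO control mean in most replicates, usually higher, sometimes lower; inconclusive = repeat tests gave conflicting results; inactive = no significant difference from controls in most replicates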;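 note: slope of initial-normalized fluorescence between seconds 10 and 20 after thallium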
HEK293 Tl flux2: parental HEK flux effect, counter-screen 2 | 3,700 compounds, 33% hits | HEK293 parental, thallium flux FluoZin-2 fluorescence slope | AID 1718 | shares compounds with KCC2 mod | thallium flux slope at 10 µM;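 active = thallium flux slope above the same plate's solvent-control mean plus 3 SD in both duplicate wells; inconclusive = duplicate wells that disagreed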;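 note: run without ouabain in cells lacking the KCC2 cotransporter; slope of fluorescence scaled to its starting value between 10 and 20 s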
* = called active by the depositor; u = inconclusive; x = not tested or not shown. An excerpt weighted towards active compounds, which were near 3.7% of everything screened.

SMILES	Arbovirus anti	Mdm2 ligase inh	PKD1 inh	ROMK mod	m-calpain inh	KCC2 mod	KCC2 sec1	KCC2 bumet counter	KCC2 secondary2	HEK counter1	KCC2 retest ouab	HEK293 Tl flux2
Cc1nc(C)c(/C(O)=C/c2nc3ccc([N+](=O)[O-])cc3oc2=O)o1	4.0	-8.7	3.1	-0.123	-12.3	0.922	x	x	x	x	x	x
O=C(Oc1ccc(/C=N/Nc2ccccc2)cc1)c1ccccc1	-38.3	1.2	-15.6	x	3.2	0.00747	x	x	x	x	x	x
Cc1ccc(NC(=O)CSc2nccn2Cc2ccccc2)cc1C	-5.0	13.0	-11.7	x	-13.9	-3.07*	u	0.00416	0.029	0.00528*	0.0198*	0.0092
Cc1cc(=O)[nH]c(SCC(=O)Nc2nc(-c3ccccc3)cs2)n1	7.7	-4.8	-1.2	x	-31.5	-7.13*	0.00791	0.00626	0.0338	0.0038	0.0147*	0.0114
COc1cccc(C2=CC(c3ccc(N(C)C)cc3)n3nnnc3N2)c1 (stereo unspecified)	-9.6	-5.3	-2.4	-0.246	0.5	x	x	x	x	x	x	x
Oc1ccccc1/C=N/NC(=S)NC1CC2CC1C1C=CCC21 (stereo unspecified)	x	-9.2	x	x	-8.7	15.5*	0.00999	0.014*	0.0316	0.0131*	0.0316*	u
CCS(=O)(=O)N1CCN(c2cc3c(cc2[N+](=O)[O-])n(C)c(=O)n3C)CC1	-2.7	-15.9	-4.1	-0.184	12.0	0.31	x	x	x	x	x	x
O=C(NCc1cccnc1)c1ccc([N+](=O)[O-])o1	-16.0	-9.5	-2.3	0.00993	6.7	0.0211	x	x	x	x	x	x
O/N=C1\CCCc2ccc3ccccc3c21	x	-14.1	x	x	13.0	-0.0431	x	x	x	x	x	x
CC(C)Cn1c(-c2csc(C(C)C)c2)n[nH]c1=S	7.9	1.4	4.1	-1.08	54.1*	21*	0.0152*	0.0801*	0.0354	0.0315*	0.0559*	0.0122*
O=C(CS(=O)(=O)c1ccc2ccccc2c1)N1CCCCCC1	12.5	16.3	-1.2	x	-16.9	-0.0543	x	x	x	x	x	x
O=C(NCc1ccc(F)cc1)C(=O)Nc1nc(C23CC4CC(CC(C4)C2)C3)cs1	-9.6	-13.4	-0.2	-0.455	2.4	8.93*	0.00539	0.0377*	0.0331	0.0213*	0.0344*	0.0177*
CC(C)(C)C1CCc2onc(C(=O)Nc3cccnc3)c2C1 (stereo unspecified)	3.2	-18.6	10.3	x	-58.0	6.46*	0.00677	0.00454	0.0297	0.00806	0.0191	0.0106
CCOC(=O)C(CC)(CCC(=O)O)c1csc(N)n1 (stereo unspecified)	10.2	-26.8	2.6	0.524	-32.2	x	x	x	x	x	x	x
CCOC(=O)COc1cccc2c(=O)n(CC(N)=O)ccc12	x	-6.9	x	0.132	-26.7	-0.668	x	x	x	x	x	x
COc1cccc([C@@H]2Oc3ccc(OC)cc3C(=O)[C@H]2OC(=O)NCc2ccc3c(c2)OCO3)c1	6.8	x	4.8	2.19	-14.6	42*	0.00611	0.0584*	0.0639*	0.0682*	0.0547*	0.051*
O=C(C1CCCCC1)N1CCN(c2nc(-c3ccc(F)cc3)cs2)CC1	1.3	-15.4	-3.5	-0.135	1.4	-1.31	x	x	x	x	x	x
Cc1ccc(-n2[nH]c(C)c(/C=N/Nc3ccc([N+](=O)[O-])cc3[N+](=O)[O-])c2=O)cc1	9.6	-11.4	10.1	x	19.3	-4.69*	0.00644	0.011*	0.0297	0.0072	u	0.00954
CCn1c(SC/C=C/c2ccccc2)nnc1-c1cccs1	1.2	-3.2	-8.4	x	19.4	x	x	x	x	x	x	x
Cc1nonc1NC(=O)CSc1nc(C2CCCCC2)nc2ccccc12	2.4	-12.2	-5.1	x	-2.7	-6.11*	u	0.00634	0.0309	0.00721	0.0147*	0.0102
CC(=O)NNC(=O)c1sc(=S)n2c1[nH]c(=O)c1sccc12	-5.1	-3.7	-8.5	0.711	-18.7	8.19*	0.00759	0.0103*	0.0278	0.0121*	u	0.0118*
C=CCNC(=S)Nc1sc2c(c1C(N)=O)CCCC2	x	-4.2	x	x	-14.5	8.27*	0.0104	0.0143*	0.0316	0.0117*	0.0282*	0.0111*
Cc1cc(C)cc(OCC(=O)NNC(=O)c2cc3ccccc3o2)c1	3.3	-9.2	-0.1	1.14	33.5	30.8*	0.019*	0.102*	0.0326	0.0337*	0.0587*	0.0152*
COc1ccccc1/C=C/C=N/n1c(-c2ccc(Cl)cc2)n[nH]c1=S	x	-1.4	x	x	13.1	13.1*	0.00917	0.0226*	0.0297	0.0106*	0.0308*	u
CC(C)OC(=O)[C@H]1[C@H](c2ccc(Cl)cc2)[C@@](C#N)(C(N)=O)[C@@H]2C=CC(C(N)=O)=CN21	11.7	9.8	0.2	1	-3.1	-0.0744	x	x	x	x	x	x
SMILES	Arbovirus anti	Mdm2 ligase inh	PKD1 inh	ROMK mod	m-calpain inh	KCC2 mod	KCC2 sec1	KCC2 bumet counter	KCC2 secondary2	HEK counter1	KCC2 retest ouab	HEK293 Tl flux2
COc1cc(C=NCC2OCCc3ccccc32)cc(OC)c1 (stereo unspecified)	2.0	-6.3	-5.8	-0.486	10.9	1.26	x	x	x	x	x	x
Cc1ccc(S(=O)(=O)Nc2ccc(NC(=O)c3c(F)c(F)c(F)c(F)c3F)cc2)cc1	0.4	-1.3	9.9	0.18	-33.9	1.44	x	x	x	x	x	x
CCOC(=O)Cc1csc(NC(=S)NC(=O)c2cc(OC)cc(OC)c2)n1	-4.9	-2.4	-4.9	-0.256	-13.3	26.2*	0.0146*	0.0345*	0.0302	0.0234*	0.0647*	0.0116*
Cc1nnc(Oc2ccccc2)c2ccccc12	-1.6	-9.3	-10.3	x	5.3	0.52	x	x	x	x	x	x
CC(=O)Nc1nonc1NC(=O)CSc1ncn[nH]1	1.7	-16.9	-4.0	0	6.2	-0.432	x	x	x	x	x	x
COc1ccc(CSc2n[nH]c(C)n2)cc1[N+](=O)[O-]	-5.6	-47.7	-5.3	0.912	22.8	0.00828	x	x	x	x	x	x
Nc1c(C(=O)c2ccccc2)sc2snc(SCC(=O)c3ccccc3)c12	2.9	2.0	-5.4	x	-5.0	x	0.00845	0.00659	0.0304	0.00716	0.0193	0.00997
COc1cc2c(cc1NC(=O)CSc1ccccn1)oc1ccccc12	-9.8	2.9	0.4	0.332	13.6	-4.83*	0.00796	0.00592	0.0284	0.00702	0.019	0.00855
CC(CCc1ccccc1)NC(=O)C(Cc1ccccc1)NS(=O)(=O)c1cccs1 (stereo unspecified)	-7.8	-12.9	-2.6	-0.0769	-0.1	-3.57*	0.00611	0.00384	u	u	0.0146*	0.00937
